According to ChEMBL document CHEMBL1156978, “Improving binding specificity of pharmacological chaperones that target mutant superoxide dismutase-1 linked to familial amyotrophic lateral sclerosis using computational methods” (J Med Chem, 2010):
Calls of active or inactive are those of the source. The calls are words filed in the database; no cut-off is given here.

Columns and labels:
Homo sapiens [1] = organism: Homo sapiens; test: Inhibition of human GST-SOD1 A4V and N53A mutant aggregation expressed in Escherichia coli Rosetta assessed as dimeric enzyme level at 75 uM by […]
In short: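 Metal-free SOD-1 mutant prepared by dialysis against acetate pH 3.8/10mM EDTA, then pH 5.5/100mM NaCl; chelex-treated buffers, plastic tubes. Dimer purified on Superdex 75. Apoprotein 25μM preincubated with compound 75μM, 37°C, 15 min; aggregation started with 5mM EDTA at 37°C. Aliquots analysed by Superdex 200 gel filtration in TBS pH 7.4 (220/276 nm); dimer estimated from peak area.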

Homo sapiens [2] = organism: Homo sapiens; test: Inhibition of human GST-SOD1 A4V mutant aggregation expressed in Escherichia coli Rosetta assessed as dimeric enzyme level at 20 uM […]
In short: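 Metal-free SOD-1 A4V apoprotein (25μM) preincubated with increasing compound concentrations, 37°C, 15 min, then 5mM EDTA added and aggregation run 4 hrs at 37°C. Dimer measured by size exclusion chromatography peak area; percentage inhibition calculated against untreated A4V.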

[3] = target: Superoxide dismutase [Cu-Zn] (Homo sapiens) (UniProt P00441); test: Binding affinity to human GST-SOD1 expressed in Escherichia coli Rosetta at 100 uM in presence of human plasma by reverse phase HPLC analysis; assay type: cell-free
In short: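 GST-SOD-1 fusion (final 75μM) added to 1 ml human blood plasma with compound at 100μM; shaken 60 rpm, 4°C, 24 h. Complex captured on glutathione-sepharose (4°C, 1 h), compound released with 5% TFA and quantified by C18 reverse-phase HPLC (40-100% acetonitrile/0.2% TFA gradient, 20 min). Buffer-only control taken as theoretical maximum for relative binding; GST tag alone as control.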

Homo sapiens [4] = organism: Homo sapiens; test: Inhibition of human GST-SOD1 A4V mutant aggregation expressed in Escherichia coli Rosetta assessed as dimeric enzyme level at 75 uM by […]

Superoxide dismutase [Cu-Zn] (Homo sapiens), sequence (P00441 whole entry, the tested form may be a part): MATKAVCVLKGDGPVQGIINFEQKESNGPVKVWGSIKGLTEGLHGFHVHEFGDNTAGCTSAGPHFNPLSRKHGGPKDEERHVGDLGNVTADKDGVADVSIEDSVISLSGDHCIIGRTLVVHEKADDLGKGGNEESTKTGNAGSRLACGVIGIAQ

Row | Activity (Homo sapiens [1]) | Activity (Homo sapiens [2]) | Activity [3] | Activity (Homo sapiens [4]) | SMILES
1 | inactive | Active |  |  | O=c1[nH]cc(CSc2n[nH]c(=O)[nH]c2=O)c(=O)[nH]1
2 |  |  | inactive |  | O=c1cc(Nc2ccc(Cl)cc2F)[nH]c(=O)[nH]1
3 |  |  | inactive | Active | O=c1[nH]nc(SCc2c(F)cccc2Cl)c(=O)[nH]1
4 | inactive | Active | inactive | Active | O=c1[nH]nc(SCc2ccccc2)c(=O)[nH]1
5 |  |  | inactive | Active | O=c1[nH]nc(SCc2ccccc2Cl)c(=O)[nH]1
6 |  |  | inactive | Active | O=c1cc(Nc2ccc3ccccc3c2)[nH]c(=O)[nH]1
